B1: tRNA (parent)
chain: GUUCCGUUGGCGUAAUGGUAACGCGUCUCCCUCCUAAGGAGAAGACUGCGGGUUCGAGUCCCGUACGGAACG

In the data set the parent is B1. The data set can be described thus: yeast fitness, log relative to wild type (ln ratio); higher = fitter; tRNA-Arg(CCU), competitive growth, 37 C, 1 M NaCl. A digest of the protocol: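 In BY4742 missing the chromosomal gene, a combinatorial tRNA-Arg(CCU) variant library was maintained on a HIS3 centromeric plasmid. Selection ran ~6.5 generations (~26.5 h) in SC-HIS 1M NaCl at 37 °C, following 4 generations in SC-HIS at 30 °C, with three outputs per input and variant counts by 125 bp paired-end Illumina sequencing. Fitness is the natural log of a genotype's generations relative to the wild type's, with generations taken as inverse-variance-weighted, OD-scaled log2 output/input frequency.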
For G1A U2G G6A A43C C46U A69G A70U C71U, the “yeast fitness (ln)” value is -0.262. The value for G1A U2G G6A C46U C66U A69G A70G C71U was -0.413; that for G1A U2G G6A C27U C71U was -0.263; that for G1A U2G G6A C27U C46U C66U A69G A70U C71U was -0.542. As for G1A U2G G6A C27U A43C A70U C71U, the “yeast fitness (ln)” value was -0.365. On to G1A U2G G6A C27U A43C C66A A70U, for which the “yeast fitness (ln)” value was -0.249. The value for G1A U2G G6A A43C C46U C66U A70G was -0.181; that for G1A U2G G6A A43C C46U C66U A70U was -0.306; that for G1A U2G G6A C27U A43C C46U A70U was -0.215. In the case of G1A U2G G6A C27U A43C C46U A70G, the “yeast fitness (ln)” value is -0.224.

Regarding G1A U2G G6A C27U C66A A69G A70G C71U, the “yeast fitness (ln)” value was -0.353. The result for G1A U2G G6A C27U C46U A69G C71U reads -0.269; that for G1A U2G G6A A69G A70U C71U, -0.331; that for G1A U2G G6A A43C C46U C66U A70G C71U, -0.266.

For the variant G1A U2G G6A C27U A43C A69G A70G C71U, the “yeast fitness (ln)” value is -0.354. With G1A U2G G6A C27U C46U A69G A70U C71U, the “yeast fitness (ln)” value is -0.379. The result for G1A U2G G6A A70U C71U reads -0.0851; that for G1A U2G G6A C27U C66U A70G, -0.349. The value for G1A U2G G6A C27U C66U A70U was -0.234; that for G1A U2G G6A A43C C66A A70U was -0.216. In the case of G1A U2G G6A C27U A43C C66U, the “yeast fitness (ln)” value is -0.348.

Take G1A U2G G6A A70U: the “yeast fitness (ln)” value is -0.0829.

For the variant G1A U2G G6A A70G, the “yeast fitness (ln)” value is -0.16. The value for G1A U2G G6A C46U A69G A70U was -0.165; that for G1A U2G G6A C46U A69G A70G was -0.251. As to G1A U2G G6A A43C A70U C71U, the “yeast fitness (ln)” value is -0.309. The result for G1A U2G G6A C27U A70U reads -0.24. Take G1A U2G G6A C27U A70G: the “yeast fitness (ln)” value is -0.339. Consider G1A U2G G6A C46U A69G C71U, for which the “yeast fitness (ln)” value was -0.193.

G1A U2G G6A C27U C46U C66A A70U: the “yeast fitness (ln)” value was -0.187.

G1A U2G G6A C27U A43C C46U C66A A69G C71U: the “yeast fitness (ln)” value is -0.275. On to G1A U2G G6A C27U A43C A69G C71U, for which the “yeast fitness (ln)” value is -0.673. The result for G1A U2G G6A A43C C46U C71U reads -0.23; that for G1A U2G G6A A43C C66A A69G A70G C71U, -0.253. G1A U2G G6A C27U A43C C46U C71U: the “yeast fitness (ln)” value is -0.42. The value for G1A U2G G6A C27U A43C C66U A70U was -0.236.

For the variant G1A U2G G6A C27U A43C C66U A70G, the “yeast fitness (ln)” value was -0.337. Turning to G1A U2G G6A C27U A43C C46U A70U C71U, the “yeast fitness (ln)” value is -0.307. In the case of G1A U2G G6A A43C C46U A70G C71U, the “yeast fitness (ln)” value was -0.202. The value for G1A U2G G6A C27U C66A A70U C71U was -0.457; that for G1A U2G G6A C27U C46U C66U was -0.258. Turning to G1A U2G G6A A43C A69G C71U, the “yeast fitness (ln)” value is -0.506. As to G1A U2G G6A A43C C46U C66U, the “yeast fitness (ln)” value was -0.23.

Consider G1A U2G G6A C27U C46U A70U C71U, for which the “yeast fitness (ln)” value was -0.15.

On to G1A U2G G6A A43C C46U C66A A69G A70U C71U, for which the “yeast fitness (ln)” value was -0.286. Consider G1A U2G G6A C46U A70U, for which the “yeast fitness (ln)” value was -0.143. The result for G1A U2G G6A C46U A70G reads -0.176; that for G1A U2G G6A C27U C46U C66U A69G C71U, -0.332. The value for G1A U2G G6A C27U A43C C66U A69G A70U was -0.387; that for G1A U2G G6A C27U A43C C66U A69G A70G was -0.447. The value for G1A U2G G6A A69G A70U was -0.153. In the case of G1A U2G G6A A69G A70G, the “yeast fitness (ln)” value is -0.333. The result for G1A U2G G6A C27U A43C C46U C66U C71U reads -0.29; that for G1A U2G G6A A43C C46U C66U C71U, -0.177; that for G1A U2G G6A C27U C66U A69G A70G C71U, -0.402.

On to G1A U2G G6A A43C C46U C66A A70U, for which the “yeast fitness (ln)” value is -0.191. Take G1A U2G G6A A43C C46U C66A A70G: the “yeast fitness (ln)” value is -0.26. Take G1A U2G G6A C27U A43C C66U A70U C71U: the “yeast fitness (ln)” value was -0.536.

As to G1A U2G G6A C27U A43C C46U C66U A70G C71U, the “yeast fitness (ln)” value is -0.286. G1A U2G G6A C27U C46U C66A C71U: the “yeast fitness (ln)” value was -0.179.

G1A U2G G6A C46U C66U: the “yeast fitness (ln)” value is -0.13. Turning to G1A U2G G6A C27U, the “yeast fitness (ln)” value was -0.0861. Turning to G1A U2G G6A C27U C46U A69G A70G, the “yeast fitness (ln)” value was -0.226. The result for G1A U2G G6A C27U C46U A69G A70U reads -0.233. The value for G1A U2G G6A C27U A43C C66A A69G A70G C71U was -0.351. As to G1A U2G G6A C27U C66U C71U, the “yeast fitness (ln)” value is -0.344.

With G1A U2G G6A C27U A43C C46U C66U A69G A70G C71U, the “yeast fitness (ln)” value is -0.433.

As to G1A U2G G6A C46U, the “yeast fitness (ln)” value was -0.0789. The result for G1A U2G G6A C46U C66U A70G C71U reads -0.517; that for G1A U2G G6A C46U C66U A69G A70U C71U, -0.141; that for G1A U2G G6A A43C C66U A70U, -0.434. The value for G1A U2G G6A C27U C46U C66U A70U was -0.28; that for G1A U2G G6A C27U C46U C66U A70G was -0.194. As for G1A U2G G6A A43C C66U A69G A70U C71U, the “yeast fitness (ln)” value is -0.396. Regarding G1A U2G G6A A43C C46U A69G A70G C71U, the “yeast fitness (ln)” value was -0.303. Turning to G1A U2G G6A C27U C66A A70G, the “yeast fitness (ln)” value is -0.296. The result for G1A U2G G6A C27U C66A A70U reads -0.129; that for G1A U2G G6A C27U A43C C46U A70G C71U, -0.405. For G1A U2G G6A A43C C46U C66U A70U C71U, the “yeast fitness (ln)” value is -0.086. In the case of G1A U2G G6A A43C C46U A70G, the “yeast fitness (ln)” value is -0.163. The result for G1A U2G G6A A43C C46U A70U reads -0.165; that for G1A U2G G6A C27U A43C A70U, -0.26; that for G1A U2G G6A C27U A43C A70G, -0.381.
